In the library only some 3.2% were active in any assay of this set; here they are far more common.
NR2E3 ag-1 – agonists of human NR2E3 nuclear receptor | Q9Y5X4 | CHO-S Gal4-NCOR/VP16-NR2E3 two-hybrid, luciferase | AID 602229 | 360,000 compounds, 0.35% hits | inhibition of corepressor binding, % at 3.98 µM;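 active means inhibition above the mean of all tested compounds plus 3 SD, cut at about 70% in these data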;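 further: 0% = DMSO with NR2E3 transfected cells and 100% = cells lacking NR2E3 construct; higher means lower luciferase signal from less NR2E3 corepressor binding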
Target sequence (Q9Y5X4 whole entry, looked up, the tested form may be a part): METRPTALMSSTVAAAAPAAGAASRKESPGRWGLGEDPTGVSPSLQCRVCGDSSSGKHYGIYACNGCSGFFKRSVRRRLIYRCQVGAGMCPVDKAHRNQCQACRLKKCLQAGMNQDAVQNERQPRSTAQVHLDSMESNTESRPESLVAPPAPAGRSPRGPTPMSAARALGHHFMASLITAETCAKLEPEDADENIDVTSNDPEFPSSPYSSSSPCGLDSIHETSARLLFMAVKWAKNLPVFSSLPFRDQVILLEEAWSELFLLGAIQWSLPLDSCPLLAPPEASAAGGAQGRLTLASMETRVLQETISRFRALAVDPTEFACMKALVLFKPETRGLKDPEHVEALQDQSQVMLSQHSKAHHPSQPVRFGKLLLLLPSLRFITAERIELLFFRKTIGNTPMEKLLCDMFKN
NR2E3 ag-2 – activates human photoreceptor nuclear receptor NR2E3; GST-NR2E3/biotin-RetCOR TR-FRET, 1536-well; inhibition of corepressor binding, % at 4.78 µM; 320,000 compounds, 0.12% hits;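 active means percent inhibition above the cutoff of mean plus 3 SD of all tested compounds, set per screening campaign, cut at about 20% in these data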;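 further: 0% = DMSO wells and 100% = biotin wells as full block of FRET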
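system = GST-tagged NR2E3 plus biotinylated RetCOR corepressor | input = 1.35 nM GST-NR2E3 | also added = 7 nM biotin-RetCOR | schedule = 5 h incubation at 4 °C | measured by = TR-FRET with europium anti-GST and streptavidin-D2, 340 nm excitation | read-out = percent loss of FRET ratio relative to control wells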
DAX1 inh-1 – inhibits human nuclear receptor DAX1; inhibition, % at 6.75 µM; P51843; HEK293 Gal4-DAX1 luciferase reporter, luminescence; 340,000 compounds, 0.99% hits;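 active means inhibition above the mean over all tested compounds plus 3 SD, cut at about 4.2% in these data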;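 further: 0% = DAX1-transfected cells with DMSO and 100% = empty-vector control cells with DMSO; inhibition shows as a rise in luminescence from relieved DAX1 repression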
JMJD2C inh – inhibitors of human GASC-1 (JMJD2C) demethylase; Q9H3R0; GST-JMJD2C(1-420) H3K9me3 demethylation, DELFIA europium; inhibition, % at 2.35 µM; 330,000 compounds, 0.069% hits; AID 2099;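 active means more than half of a compound's replicate wells show inhibition beyond 50%, single wells judged on their own value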;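 further: signal counts dimethyl H3K9 product captured on neutravidin plate; 0% = median of DMSO wells and 100% = 0.3 times that DMSO median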
DAX1 inh-2 – blocks DAX1 repression of SF-1 activated StAR promoter; HEK293T StAR-luciferase reporter, SF-1/DAX-1 repression relief; inhibition, % at 6.8 µM; 370,000 compounds, 1.1% hits;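 active means inhibition above the mean over all tested compounds plus 3 SD, cut at about 3.6% in these data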;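 further: 0% = DAX-1 cells with DMSO and 100% = cells lacking DAX-1 with DMSO; higher inhibition means more luminescence from relief of DAX-1 repression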
SMARCA2 act – activators of SMARCA2 function. MG213 cells, MMTV-luciferase reporter, dexamethasone, overnight. activation, % at 9.1 µM. 370,000 compounds, 1% hits; in the data active means activation above about 7.8%;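 further: 0% = vehicle wells and 100% = reference activator wells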
Active calls of the source: *; nt = not tested or not shown.

SMILES	NR2E3 ag-1	NR2E3 ag-2	DAX1 inh-1	JMJD2C inh	DAX1 inh-2	SMARCA2 act
CCCC(=O)N1CCC[C@]2(CC[C@H](CCC(C)=O)O2)C1	nt	nt	nt	nt	1	1
O=C(CC1CCCC1)N[C@@H](Cc1cccnc1)C(=O)N1CCC[C@H]1C(=O)NCCc1ccccc1Cl	nt	nt	nt	nt	0	3
Cn1c2[n+](c3ccc(Cl)cc3c1=O)Cc1ccccc1-2	16	-4	5.7*	6	0	6
CSc1nc(C)cc(Oc2ccc(=O)[nH]n2)n1	-6	-4	5.8*	12	0	-3
O=c1c2ccccc2n(Cc2ccco2)n1[C@@H](Cc1ccccc1)Cn1cc(C2CCCC2)nn1	nt	nt	nt	nt	0	-1
COc1ccc(S(=O)(=O)N2CCN(C(=O)c3ccc(=O)[nH]n3)CC2)cc1OC	-15	nt	7.5*	nt	0	-2
Cc1ccc(NC(=O)c2ccc(F)cc2F)cc1	-124	4	2	9	2	6
O=C(OCc1cc(=O)n2ccsc2n1)c1ccc(O)cc1O	-84	2	1	3	1	0
CC(=O)Nc1ccc(S(=O)(=O)NCCC(=O)OCC(=O)NCc2ccccc2)cc1	2	nt	0	-16	1	2
CCCN=C(C)C1=C(O)c2ccccc2C1=O	-81	0	5.3*	7	1	5
Cc1nc(C2COc3ccccc3O2)sc1C(=O)O (stereo not drawn)	-61	-1	5.5*	7	2	-2
Cn1c2ccccc2c(=O)n2c(=O)c3ccccc3cc12	nt	29*	nt	-4	nt	nt
CCOC(=O)[C@]12CCCCC/C=C\1N(CCc1ccc(Cl)cc1)C(=O)[C@H]2CC(=O)NCc1ccc(C)o1	nt	nt	nt	nt	0	1
O=C(Nc1ccc(N=Nc2ccccc2)cc1)c1ccccc1Cl	-120	0	3	2	3.9*	4
Nc1nc2ccccc2n1C(=O)CCc1ccccc1	-111	3	5.0*	-1	1	6
COc1cc(NC(=O)C2CCCN(S(=O)(=O)c3ccc(C)cc3)C2)cc(OC)c1 (stereo not drawn)	nt	nt	nt	nt	0	-1
Fc1ccc(Nc2nc(-c3cccnc3)cs2)cc1	-152	4	8.0*	3	1	5
CC1(C)CC(=O)C=C(Nc2ccc(Cl)cc2)C1	3	1	0	1	-1	2
CCOc1ccc(NC(=O)c2cc(-c3ccc(Cl)cc3)nc3ccccc23)cc1	nt	nt	nt	nt	-1	-5
Cn1c(=O)c(=O)n(C)c2cc(S(=O)(=O)N3CCCC3C(=O)Nc3ccccc3F)ccc21 (stereo not drawn)	-21	-1	2	-13	2	0
O=C(O)c1ccnc(C(=O)O)c1	4	-1	4.5*	nt	0	2
COc1ccc(-n2nc3cc(N)c(Br)cc3n2)cc1	-110	1	5.8*	38	2	3
O=c1cc(-c2ccc(O)cc2)oc2ccc(O)cc12	-87	-1	0	-3	2	7.9*
Cc1cc(F)ccc1C(=O)N1CCC(Oc2cccnc2)CC1	nt	nt	nt	nt	-1	-1
CCOc1ccc2nc(NS(=O)(=O)c3ccc(NC(C)=O)cc3)sc2c1	6	1	0	11	0	0
SMILES	NR2E3 ag-1	NR2E3 ag-2	DAX1 inh-1	JMJD2C inh	DAX1 inh-2	SMARCA2 act
O=[N+]([O-])c1ccc(/C=[N+](\[O-])[C@@H]2CCCC[C@@H]2/[N+]([O-])=C/c2ccc([N+](=O)[O-])o2)o1	4	0	0	89*	-1	2
CCC(=O)Nc1ccc2c(c1)C(=O)N(C)[C@@H]1CC[C@@H](CC(=O)NCCN3CCCCC3)O[C@H]1CO2	nt	nt	nt	nt	0	4
O=C(NCc1ccccc1C(F)(F)F)c1cccc2c1C(=O)c1ccc(N3CCC(N4CCCCC4)CC3)cc1S2(=O)=O	-24	nt	1	nt	3	20*
CN(C)S(=O)(=O)c1ccc(NC(=O)C2COc3ccccc3O2)cc1 (stereo not drawn)	-24	2	4.5*	10	0	0
COc1ccc(OC)c(C(=O)COC(=O)COc2ccccc2)c1	-11	nt	3	-1	-1	-1
OC(C[n+]1ccccc1)c1ccccc1 (stereo not drawn)	-4	3	3	1	0	3

Bioassay records (PubChem BioAssay)
